SMILES strings stand for the structures. pIC50: −log10 of the molar value.

The test system of one data set is HeLa. Description: Antiproliferative activity against human HeLa cells by MTT assay. Format: functional, cell-based. Summed up: (§1)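 Growth inhibition rate calculated per compound. IC₅₀ derived by curve fitting.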
Another data set deals with A2780. The data set can be described thus: Antiproliferative activity against human A2780 cells by MTT assay. Format: functional, cell-based. Summed up: as §1
The test system of another data set is HCT-116. The data set can be described thus: Antiproliferative activity against human HCT116 cells by MTT assay. Format: functional, cell-based. Summed up: as §1
In a further data set the test system is MDA-MB-231. Description: Antiproliferative activity against human MDA-MB-231 cells by MTT assay. Format: functional, cell-based. Summed up: as §1
Data set [1] is described as follows: Inhibition of pig brain tubulin polymerization measured every 1 min for 20 mins by spectrophotometric analysis. Also on record: species or system Sus scrofa.
Data set [2] in a line: Cytotoxicity against HOSEC at 50 uM by MTT assay relative to control. Conditions: human.
The nature of data set [3]: Cytotoxicity against HOSEC at 10 uM by MTT assay relative to control. Conditions: human.

As for `COc1ccc(N2C(=O)N(CCO)C(=O)C2c2cc(OC)c(OC)c(OC)c2)cc1N` (stereo unspecified), the negative logarithm of the IC50 (pIC50) in the data set with HeLa is 5.44; in the data set on A2780 it was 5.18.
On to `COc1ccc(N2C(=O)NC(=O)C2c2cc(OC)c(OC)c(OC)c2)cc1O` (stereo unspecified), for which the pIC50 in the data set with HeLa was 6.18; with HCT-116, 6.02; in the data set on MDA-MB-231, 6.11; in the data set on A2780, 6.09.
On to `COc1cc(C2C(=O)NC(=O)N2c2cccc(O)c2)cc(OC)c1OC` (stereo unspecified), for which the pIC50 with HeLa and in the data set on A2780 was below 4.30 in each case.
Consider `COc1ccc(C2C(=O)NC(=O)N2c2cc(OC)c(OC)c(OC)c2)cc1O` (stereo unspecified), for which the pIC50 with HeLa and with A2780 was below 4.30 each time.
Turning to `COc1ccc(N2C(=O)N(C)C(=O)C2c2cc(OC)c(OC)c(OC)c2)cc1F` (stereo unspecified), the pIC50 was 6.29 in the data set on HeLa, 6.28 with HCT-116, 6.34 in the data set on MDA-MB-231 and 6.26 in the data set with A2780.
Regarding `COc1cc(C2C(=O)N(C)C(=O)N2c2ccc(C)c(C)c2)cc(OC)c1OC` (stereo unspecified), the pIC50 is 6.44 in the data set on HeLa, 6.51 in the data set on HCT-116, 6.31 with MDA-MB-231 and 6.27 in the data set with A2780.
The like results for `COc1ccc(N2C(=O)NC(=O)C2c2cc(OC)c(OC)c(OC)c2)cc1F` (stereo unspecified) were, in that order, 6.11, 6.20, 6.14 and 6.13.
With `COc1cc(C2C(=O)NC(=O)N2c2ccc3ncccc3c2)cc(OC)c1OC` (stereo unspecified), the negative logarithm of the IC50 (pIC50) in the data set with HeLa and with A2780 was below 4.30 throughout.
For `COc1cc(C2C(=O)NC(=O)N2c2ccc(C)c([N+](=O)[O-])c2)cc(OC)c1OC` (stereo unspecified), the results for the pIC50 in the data set on HeLa and in the data set on A2780 were 5.26 and 5.54, respectively.
On to `COc1ccc(N2C(=O)N(C)C(=O)C2c2cc(OC)c(OC)c(OC)c2)cc1O` (stereo unspecified), for which the negative logarithm of the IC50 (pIC50) is 6.37 in the data set on HeLa, 6.41 with HCT-116, 6.52 in the data set with MDA-MB-231 and 6.45 in the data set on A2780.
As to `COc1ccc(N2C(=O)N(C)C(=O)[C@H]2c2cc(OC)c(OC)c(OC)c2)cc1N`, the negative logarithm of the IC50 (pIC50) is 7.09 in the data set on HeLa, 6.80 with HCT-116, 6.90 in the data set with MDA-MB-231 and 7.01 with A2780.
As to `COc1ccc(/C=C\c2cc(OC)c(OC)c(OC)c2)cc1O` [COMBRETASTATIN A4], the negative-log IC50 (pIC50) with HeLa was 8.15; in data set [1] it was 5.18; with MDA-MB-231, 8.70; in the data set with A2780, 8.30.
For the molecule `COc1ccc(N2C(=O)N(C)C(=O)[C@@H]2c2cc(OC)c(OC)c(OC)c2)cc1N`, the pIC50 is 6.40 with HeLa, 6.45 in the data set with HCT-116, 6.24 in the data set on MDA-MB-231 and 6.52 in the data set with A2780.
Take `COc1ccc(N2C(=S)NC(=O)C2c2cc(OC)c(OC)c(OC)c2)cc1O` (stereo unspecified): the pIC50 in the data set on HeLa and with A2780 was below 4.30 each time.
In the case of `COc1cc(C2C(=O)NC(=O)N2c2ccc(C)c(N)c2)cc(OC)c1OC` (stereo unspecified), the pIC50 was 6.03 with HeLa, 6.01 in the data set on HCT-116, 5.93 with MDA-MB-231 and 5.98 in the data set on A2780.
With `COc1ccc(C2C(=O)NC(=O)N2c2cc(OC)c(OC)c(OC)c2)cc1` (stereo unspecified), the negative logarithm of the IC50 (pIC50) with HeLa and with A2780 was below 4.30 in each case.
For the molecule `COc1cc(C2C(=O)NC(=O)N2c2ccccc2)cc(OC)c1OC` (stereo unspecified), the pIC50 in the data set on HeLa and with A2780 was below 4.30 in each case.
As to `COc1ccc(N2C(=S)NC(=O)C2c2cc(OC)c(OC)c(OC)c2)cc1` (stereo unspecified), the pIC50 in the data set on HeLa and in the data set on A2780 was below 4.30 throughout.
For `COc1ccc(N2C(=O)NC(=O)C2c2cc(OC)c(OC)c(OC)c2)cc1N` (stereo unspecified), the pIC50 is 6.23 with HeLa, 6.63 in the data set with HCT-116, 6.51 in the data set with MDA-MB-231 and 6.55 in the data set on A2780.
Regarding `COc1ccc(N2C(=O)NC(=O)C2c2cc(OC)c(OC)c(OC)c2)cc1OS(=O)(=O)F` (stereo unspecified), the values for the pIC50 with HeLa and in the data set with A2780 were 5.17 and 5.34, respectively.
The like results for `COc1cc(C2C(=O)NC(=O)N2c2cc(OC)c(OC)c(OC)c2)cc(OC)c1OC` (stereo unspecified) were, in that order, below 4.30 and below 4.30.
`COc1cc(C2C(=O)NC(=O)N2c2ccc3[nH]ccc3c2)cc(OC)c1OC` (stereo unspecified): the pIC50 in the data set on HeLa is below 4.30; with A2780 it was 5.08.
`COc1cc(C2C(=O)NC(=O)N2c2ccc3c(ccn3S(=O)(=O)c3ccc(C)cc3)c2)cc(OC)c1OC` (stereo unspecified): the pIC50 in the data set on HeLa and in the data set with A2780 was below 4.30 in each case.
Consider `COc1cc(C2C(=O)NC(=O)N2c2ccc(C)c(C)c2)cc(OC)c1OC` (stereo unspecified), for which the negative-log IC50 (pIC50) in the data set on HeLa was 6.21; in the data set with HCT-116, 6.32; in the data set on MDA-MB-231 it was 6.08; in the data set with A2780 it was 6.20.
For the molecule `CCN1C(=O)C(c2cc(OC)c(OC)c(OC)c2)N(c2ccc(OC)c(N)c2)C1=O` (stereo unspecified), the figures for the negative logarithm of the IC50 (pIC50) in the data set on HeLa and in the data set with A2780 were 5.48 and 5.72, respectively.
The like results for `COc1ccc(N2C(=O)NC(=O)C2c2cc(OC)c(OC)c(OC)c2)cc1` (stereo unspecified) were, in that order, 5.55 and 5.67.
Turning to `COc1ccc(N2C(=O)NC(=O)C2c2cc(OC)c(OC)c(OC)c2)cn1` (stereo unspecified), the negative logarithm of the IC50 (pIC50) in the data set on HeLa and in the data set on A2780 was below 4.30 throughout.
With `COc1ccc(N2C(=O)NC(=O)C2c2cc(OC)c(OC)c(OC)c2)cc1[N+](=O)[O-]` (stereo unspecified), the negative logarithm of the IC50 (pIC50) with HeLa is 5.32; with A2780 it was 5.01.
Turning to `COc1cc(C2C(=O)NC(=O)N2c2cnc3ccccc3c2)cc(OC)c1OC` (stereo unspecified), the negative logarithm of the IC50 (pIC50) in the data set on HeLa and in the data set on A2780 was below 4.30 throughout.
Regarding `CC(=O)O[C@H]1C(=O)[C@@]2(C)[C@H]([C@H](OC(=O)c3ccccc3)[C@]3(O)C[C@H](OC(=O)[C@H](O)[C@@H](NC(=O)c4ccccc4)c4ccccc4)C(C)=C1C3(C)C)[C@]1(OC(C)=O)CO[C@@H]1C[C@@H]2O` [PACLITAXEL], the Activity is 94% in data set [2] and 51% in data set [3].
Consider `COc1cc(C2C(=O)N(C)C(=O)N2c2ccc(C)c(N)c2)cc(OC)c1OC` (stereo unspecified), for which the negative-log IC50 (pIC50) is 6.20 with HeLa, 6.17 in the data set with HCT-116, 5.93 with MDA-MB-231 and 6.17 in the data set on A2780.

The values above are taken from ChEMBL document CHEMBL4177684, “Design, synthesis, and biological evaluation of hydantoin bridged analogues of combretastatin A-4 as potential anticancer agents” (Bioorg Med Chem, 2017).
